Legend:
D(3) dopamine receptor [1] = biological target: D(3) dopamine receptor (Rattus norvegicus, UniProt P19020); assay: Displacement of [3H]spiperone from rat dopamine D3 receptor expressed in sf9 cells after 60 mins
[2] = biological target: Dopamine receptor D2 and D3 (Rattus norvegicus) (UniProt P19020+P61169); assay: Selectivity ratio of Ki for rat dopamine D2 receptor to Ki for rat dopamine D3 receptor
D(3) dopamine receptor [3] = biological target: T1, D(3) dopamine receptor (Homo sapiens, UniProt P35462); assay: Displacement of [3H]-spiperone from cloned human dopamine D3 receptor
T1 sequence (P35462 whole entry): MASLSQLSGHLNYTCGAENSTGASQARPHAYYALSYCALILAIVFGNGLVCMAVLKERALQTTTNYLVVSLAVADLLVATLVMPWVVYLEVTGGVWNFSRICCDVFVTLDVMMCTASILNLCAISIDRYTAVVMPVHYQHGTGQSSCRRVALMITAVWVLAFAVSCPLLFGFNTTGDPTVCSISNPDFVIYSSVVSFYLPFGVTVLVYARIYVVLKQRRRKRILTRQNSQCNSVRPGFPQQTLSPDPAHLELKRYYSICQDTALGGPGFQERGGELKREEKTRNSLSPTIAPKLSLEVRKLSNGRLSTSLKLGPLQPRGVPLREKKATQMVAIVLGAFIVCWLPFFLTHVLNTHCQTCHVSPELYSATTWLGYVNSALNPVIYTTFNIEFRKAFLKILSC
Procedure, shortened: (§1)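 Competition binding at human receptor subtypes by the group's earlier procedure. Ki was calculated from displacement data by the Cheng–Prusoff equation.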

[4] = biological target: D(1A) dopamine receptor (Homo sapiens) (UniProt P21728); assay: Displacement of [3H]-SCH23390 from cloned human dopamine D1 receptor at 1 uM relative to control
Sequence of D(1A) dopamine receptor (Homo sapiens) (P21728 whole entry): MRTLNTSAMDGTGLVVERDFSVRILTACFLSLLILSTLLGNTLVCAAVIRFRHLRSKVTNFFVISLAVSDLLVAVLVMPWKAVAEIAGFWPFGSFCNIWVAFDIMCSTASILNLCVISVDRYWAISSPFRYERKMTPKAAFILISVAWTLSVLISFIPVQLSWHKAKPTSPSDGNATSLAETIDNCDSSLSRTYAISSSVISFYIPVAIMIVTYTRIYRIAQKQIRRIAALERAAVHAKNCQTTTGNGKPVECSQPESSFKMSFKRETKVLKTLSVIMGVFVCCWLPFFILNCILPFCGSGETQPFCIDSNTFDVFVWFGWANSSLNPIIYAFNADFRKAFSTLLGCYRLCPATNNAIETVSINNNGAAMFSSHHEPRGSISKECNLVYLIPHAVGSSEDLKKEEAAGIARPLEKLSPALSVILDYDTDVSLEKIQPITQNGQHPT
Procedure, shortened: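 Competition binding at the human D1 receptor. Compounds with little affinity are reported as percent inhibition at the highest concentration tested.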

[5] = biological target: Dopamine receptors; D3 & D4 (Homo sapiens) (UniProt P35462+P21917); assay: Selectivity ratio of Ki for cloned human dopamine D4 receptor to Ki for cloned human dopamine D3 receptor
Sequence of Dopamine receptors; D3 & D4 (Homo sapiens) (P35462 whole entry, looked up, one chain of several): as the sequence (P35462 whole entry) above

D(3) dopamine receptor [6] = biological target: T1, D(3) dopamine receptor; assay: Antagonist activity at human dopamine D3 receptor assessed as [35S]GTPgammaS binding preincubated for 15 mins followed by [35S]GTPgammaS addition measured after 40 mins; assay type: functional
D(2) dopamine receptor = D(2) dopamine receptor (Homo sapiens, UniProt P14416); assay: Displacement of [3H]-spiperone from cloned human dopamine D2 receptor; procedure, shortened: as §1
Sequence of D(2) dopamine receptor (P14416 whole entry): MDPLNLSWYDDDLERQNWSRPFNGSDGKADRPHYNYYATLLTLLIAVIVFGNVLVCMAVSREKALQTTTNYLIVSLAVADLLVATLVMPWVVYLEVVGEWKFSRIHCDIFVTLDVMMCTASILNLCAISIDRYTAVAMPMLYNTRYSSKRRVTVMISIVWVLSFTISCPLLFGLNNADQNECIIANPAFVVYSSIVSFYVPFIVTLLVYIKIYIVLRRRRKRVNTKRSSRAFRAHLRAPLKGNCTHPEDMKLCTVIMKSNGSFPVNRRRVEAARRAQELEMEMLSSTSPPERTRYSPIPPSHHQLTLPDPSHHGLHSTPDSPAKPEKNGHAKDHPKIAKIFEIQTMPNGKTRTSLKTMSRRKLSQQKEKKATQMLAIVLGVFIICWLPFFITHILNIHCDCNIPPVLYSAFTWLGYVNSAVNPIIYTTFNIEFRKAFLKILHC

Homo sapiens [7] = organism: Homo sapiens; assay: Selectivity ratio of Ki for cloned human dopamine D2 receptor to Ki for cloned human dopamine D3 receptor
D(4) dopamine receptor = biological target: T2, D(4) dopamine receptor (Homo sapiens, UniProt P21917); assay: Displacement of [3H]-spiperone from cloned human dopamine D4 receptor; procedure, shortened: as §1
T2 sequence (P21917 whole entry): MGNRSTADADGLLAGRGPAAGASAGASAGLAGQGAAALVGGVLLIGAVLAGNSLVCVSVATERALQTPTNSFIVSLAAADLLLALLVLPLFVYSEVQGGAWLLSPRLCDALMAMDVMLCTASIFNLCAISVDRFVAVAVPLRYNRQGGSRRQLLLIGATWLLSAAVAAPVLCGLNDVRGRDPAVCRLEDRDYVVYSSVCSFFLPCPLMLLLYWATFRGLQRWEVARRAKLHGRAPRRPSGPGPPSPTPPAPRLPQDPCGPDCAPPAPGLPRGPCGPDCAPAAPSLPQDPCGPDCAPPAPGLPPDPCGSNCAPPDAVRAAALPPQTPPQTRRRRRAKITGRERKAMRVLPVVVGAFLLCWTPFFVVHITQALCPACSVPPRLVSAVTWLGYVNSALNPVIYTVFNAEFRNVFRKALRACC

Homo sapiens [8] = organism: Homo sapiens; assay: Selectivity ratio of Ki for dopamine D2 receptor (unknown origin) to Ki for dopamine D3 receptor (unknown origin)
Procedure, shortened: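 Radioligand competition binding at human D2 and D3 receptors. Ki was derived from displacement data using the Cheng–Prusoff equation. The selectivity value is the D2 Ki divided by the D3 Ki.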

Sequence of D(3) dopamine receptor (Rattus norvegicus, UniProt P19020) (P19020 whole entry): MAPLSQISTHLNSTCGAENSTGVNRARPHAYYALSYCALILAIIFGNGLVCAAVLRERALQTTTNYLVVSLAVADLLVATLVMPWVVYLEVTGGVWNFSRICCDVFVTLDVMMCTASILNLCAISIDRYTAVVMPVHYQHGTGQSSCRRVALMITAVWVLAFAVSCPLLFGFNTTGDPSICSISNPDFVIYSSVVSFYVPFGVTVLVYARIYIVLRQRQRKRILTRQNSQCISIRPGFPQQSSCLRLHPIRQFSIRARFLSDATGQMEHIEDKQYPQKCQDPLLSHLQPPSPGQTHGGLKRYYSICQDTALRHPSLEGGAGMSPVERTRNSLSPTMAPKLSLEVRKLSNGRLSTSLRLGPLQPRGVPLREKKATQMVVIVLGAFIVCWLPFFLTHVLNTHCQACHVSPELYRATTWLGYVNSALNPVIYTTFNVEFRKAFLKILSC
Sequence of Dopamine receptor D2 and D3 (Rattus norvegicus) (P19020 whole entry, looked up): as the sequence (P19020 whole entry) above
Sequence of Dopamine receptor D2 and D3 (Rattus norvegicus) (P61169 whole entry, looked up): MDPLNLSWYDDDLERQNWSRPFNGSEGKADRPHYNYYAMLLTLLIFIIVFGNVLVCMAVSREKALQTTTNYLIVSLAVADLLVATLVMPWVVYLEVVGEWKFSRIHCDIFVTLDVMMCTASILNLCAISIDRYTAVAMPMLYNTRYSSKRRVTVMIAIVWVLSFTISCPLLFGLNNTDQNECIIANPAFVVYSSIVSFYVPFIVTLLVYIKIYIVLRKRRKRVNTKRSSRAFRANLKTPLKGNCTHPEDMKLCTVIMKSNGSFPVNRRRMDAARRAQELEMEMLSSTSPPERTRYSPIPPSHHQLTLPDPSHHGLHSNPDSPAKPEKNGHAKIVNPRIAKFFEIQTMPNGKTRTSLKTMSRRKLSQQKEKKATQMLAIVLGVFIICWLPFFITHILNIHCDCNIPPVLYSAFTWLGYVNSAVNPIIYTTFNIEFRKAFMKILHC

Structure (SMILES) | Ki (D(3) dopamine receptor [1]) [nM] | Ratio Ki [2] | Ki (D(3) dopamine receptor [3]) [nM] | inhibition [4] [%] | Ratio Ki [5] | Kb (D(3) dopamine receptor [6]) [nM] | Ki (D(2) dopamine receptor) [nM] | Ratio Ki (Homo sapiens [7]) | Ki (D(4) dopamine receptor) [nM] | Ratio Ki (Homo sapiens [8])
NC(=O)c1cccc(N2CCN(CCCCNC(=O)c3ccc(Br)cc3)CC2)c1 | 1.6 | 1800 |  |  |  |  |  |  |  | 
COc1ccccc1N1CCN(CCCCn2cc(-c3ccc(N)cc3)nn2)CC1 |  |  | 2.7 | 38.4 | 197 | 1.4 | 199 | 73.6 | 532 | 
COc1ccccc1N1CCN(CCCCn2cc(-c3ccc(Br)cc3)nn2)CC1 |  |  | 111 | 44.3 | 3.5 |  | 227 | 2 | 387 | 
COc1ccc(-c2cn(CCCCN3CCN(c4ccccc4OC)CC3)nn2)cc1 |  |  | 40.1 | 44.3 | 9.8 |  | 212 | 5.3 | 395 | 
COc1ccccc1N1CCN(CCCCn2cc(-c3cccnc3)nn2)CC1 |  |  | 132 | 40.9 | 14.3 |  | 181 | 1.4 | 1900 | 
COc1ccccc1N1CCN(CCCCn2cc(-c3ccc(-c4cnco4)cc3)nn2)CC1 |  |  | 135 | 50 | 3.2 |  | 137 | 1 | 426 | 
COc1ccccc1N1CCN(CCCCn2cc(-c3ccccc3)nn2)CC1 |  |  | 81.2 | 39.4 | 7.9 |  | 228 | 2.8 | 639 | 
CCCN[C@H]1CCc2nc(N)sc2C1 [PRAMIPEXOLE] |  |  |  |  |  |  |  |  |  | 72

— ChEMBL document CHEMBL2429816, “Synthesis and binding affinity of new 1,4-disubstituted triazoles as potential dopamine D(3) receptor ligands” (Bioorg Med Chem Lett, 2013)
